CYP2C19 act – human CYP2C19 activators, primary screen, biochemical, luminescence; Cytochrome P450 2C19 (Homo sapiens), P33261; recombinant CYP2C19, luciferin-H EGE luminescence; stronger effect = higher value; 0 = fully inhibited enzyme, 1 = untreated enzyme; activation factor at 5 µM; 96,000 tested, under 10 active; AID 1025, 2008;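 active means activation factor of at least 2 at 5 µM in the primary screen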;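 further: 0 = wells with 2.5 mM tranylcypromine and 1 = vehicle-only wells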
Target sequence (P33261 whole entry, looked up): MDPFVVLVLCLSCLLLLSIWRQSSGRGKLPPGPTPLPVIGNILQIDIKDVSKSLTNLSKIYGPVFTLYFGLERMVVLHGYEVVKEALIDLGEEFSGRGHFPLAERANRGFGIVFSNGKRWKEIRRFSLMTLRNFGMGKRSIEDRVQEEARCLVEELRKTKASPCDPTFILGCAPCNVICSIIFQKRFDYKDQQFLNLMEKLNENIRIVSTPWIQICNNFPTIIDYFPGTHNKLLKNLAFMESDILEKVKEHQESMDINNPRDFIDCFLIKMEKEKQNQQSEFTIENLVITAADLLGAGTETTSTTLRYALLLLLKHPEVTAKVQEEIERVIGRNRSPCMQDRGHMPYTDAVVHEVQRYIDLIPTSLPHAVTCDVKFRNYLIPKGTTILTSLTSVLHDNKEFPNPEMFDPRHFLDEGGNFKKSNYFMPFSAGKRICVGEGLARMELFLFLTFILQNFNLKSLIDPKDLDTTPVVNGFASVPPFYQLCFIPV
CYP2C9 act – human CYP2C9 activators, primary screen, biochemical, luminescence; actives 1.4% (n = 96,000); activation factor at 5 µM; AID 1024, 2008; recombinant CYP2C9, luciferin-H conversion; stronger effect = higher value; factor 1 = untreated enzyme, 0 = blocked; Cytochrome P450 2C9 (Homo sapiens), P11712;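 active means activation factor of 2 or more for CYP2C9 at a 5 µM dose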;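 further: 0 = sulfaphenazole-blocked wells and 1 = vehicle-only wells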
E coli WT exp – growth inhibitors of wild-type E. coli, primary screen, strain BW25113, expanded library, OD600; growth inhibition, % at 100 µM; OD600 absorbance; actives 0.15% (n = 98,000); AID 710, 2007;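 active means growth inhibition above about 50% at one test dose, limit read from the data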;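 further: growth measured after 20 h incubation at 37 °C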
CYP2C9 inhib – blockers of cytochrome P450 2C9 activity – biochemical, luminescence, ADME assay, primary screen; P11712; CYP2C9 Supersomes, luciferin-H conversion; inhibition, % at 5 µM; actives 20% (n = 96,000);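 active means blocking of liver enzyme CYP2C9 beyond about 50% at 5 µM, limit read from the data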
CYP2C19 inhib – blockers of cytochrome P450 2C19 activity – biochemical, luminescence, ADME assay, primary screen | inhibition, % at 5 µM | P33261 | AID 778, 2007 | CYP2C19 Supersomes, luciferin-H EGE luminescence, 30 min | actives 21% (n = 96,000);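 active means CYP2C19 inhibition above a set limit at 5 µM in the primary screen, cut at about 50% in these data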;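 further: plate controls were negative control wells for no effect and 2.5 mM tranylcypromine positive control for full effect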
Ecoli tolC – growth inhibitors of E. coli tolC mutant, primary screen, strain BW25113 ΔtolC::kan, 384-well | OD615 | growth inhibition, % at 10 µM (by protocol) | actives 2.2% (n = 65,000) | AID 573, 2007;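 active means growth inhibition at or above a cutoff equal to the mean over every tested compound plus 3 SD, cut at about 60% in these data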;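 further: growth measured after 20 h incubation at 37 °C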
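Test system: tolC-deleted E. coli BW25113 | Medium: LB with kanamycin 50 µg/mL | Compound dosing: Single concentration, 10 µM final per compound | Schedule: 37 °C, 20 h exposure | Measured by: OD at 615 nm | Evaluation: Percent growth inhibition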
Starred values were filed as active, the others as inactive; · = no result given. The list is not random: actives were taken first. Their share in the collection is about 29%.

SMILES | CYP2C19 act | CYP2C9 act | E coli WT exp | CYP2C9 inhib | CYP2C19 inhib | Ecoli tolC
COc1ccc(C(=O)N(Cc2ccco2)Cc2cc3cc(C)ccc3[nH]c2=O)cc1OC | · | · | · | · | · | -1
CCOC(=O)N1CCC(N2C(=O)c3ccc(C(=O)NCc4ccc(F)cc4)cc3C2=O)CC1 | 0.7 | 0.4 | -13 | 58* | 29 | 1
CCCc1nnc(NC(=O)CN2C(=O)c3ccccc3C2=O)s1 | 1.1 | 0.9 | -1 | 9 | -14 | ·
O=C(NCCCN1CCCC1=O)c1cccs1 | 0.9 | 1 | 2 | -2 | 12 | -13
COC(=O)CSc1nnc(CNC(=O)c2cccs2)n1-c1cc(OC)ccc1OC | 1.1 | 1.1 | 6 | -6 | -6 | -20
Cc1cccc(OCCCCc2c(C)n[nH]c2C)c1 | 0.1 | 0.2 | 15 | 76* | 89* | 100*
O=C(Nc1ccccc1)N1CCN(c2ccc(C(F)(F)F)cn2)CC1 | 0.7 | 0.8 | 2 | 24 | 29 | ·
CCC(C)NC(=O)C1CCN(S(=O)(=O)c2cccc3cccnc23)CC1 (stereo not given) | 0.7 | 3.2* | -2 | -217 | 29 | -12
CC(C)C(c1nnnn1C1CCCC1)N1CCCc2ccccc21 (stereo not given) | · | · | -13 | · | · | 74*
O=C(c1ccncc1)c1ccc(N2CCN(C3CC(=O)N(Cc4ccccc4)C3=O)CC2)cc1 (stereo not given) | 0.1 | 0.4 | -7 | 60* | 86* | 18
Cc1ccc(S(=O)(=O)C2(C(=O)N3CCCCCC3)CC2)cc1 | 0.2 | 0.9 | 1 | 9 | 79* | -4
C/C(=N\NC(=S)NCCc1ccccc1)c1ccc(C#N)cc1 | 1 | 0.8 | -8 | 25 | -4 | ·
Cc1nn2c(-c3ccc(Cl)cc3)ccnc2c1-c1ccccc1 | 1.1 | 1.2 | -4 | -23 | -6 | ·
COCCCNC(=O)CCCn1c(=O)c2ccccc2n(CC(=O)Nc2c(C)cc(C)cc2C)c1=O | · | · | · | · | · | -12
O=C(COc1ccccc1)Nc1cccc2c1CCCC2 | 0.9 | 2.1* | -1 | -106 | 11 | ·
O=C(OC(C(=O)NCC1CCCO1)c1ccc(F)cc1)c1cccs1 (stereo not given) | · | · | -2 | · | · | ·
CCOC(=O)CCCCC(=O)NC(CO)C(=O)NC (stereo not given) | 1.2 | 1.2 | -1 | -20 | -16 | 6
Cc1nnc(SCC(=O)Nc2sccc2C(N)=O)n1Cc1ccccc1 | 0.2 | 2.3* | -1 | -128 | 76* | -8
CCOc1ccc(N(CC(=O)NCC2CCCO2)S(=O)(=O)c2ccc(SC)cc2)cc1 (stereo not given) | 0.3 | 0.6 | 3 | 44 | 68* | ·
CCCCOc1ccc(CSc2nncn2N)cc1 | 0.8 | 0.9 | 0 | 11 | 20 | 2
COc1ccccc1N1CCN(S(=O)(=O)c2ccc3c4c(cccc24)C(=O)N3)CC1 | 0.7 | 0.8 | -10 | 16 | 31 | 31
COc1ccc(OC)c(S(=O)(=O)N2CCc3ccccc32)c1 | 0.2 | 1.2 | 5 | -21 | 77* | 11
Cc1sc2nc3c(C(=O)N4CCN(c5ncccn5)CC4)cccn3c(=O)c2c1C | · | · | · | · | · | 5
CCc1nnc(NC(=O)CSc2nnc(-c3ccoc3C)n2-c2ccccc2)s1 | 0.1 | 0.2 | 2 | 83* | 94* | 16
COCCOc1ccc(C(F)(F)F)cc1Nc1nc2ccccc2o1 | 0.7 | 0.6 | -3 | 38 | 30 | 17
SMILES | CYP2C19 act | CYP2C9 act | E coli WT exp | CYP2C9 inhib | CYP2C19 inhib | Ecoli tolC
Cc1sc2ncnc(NCc3ccccc3)c2c1C | 0.2 | 0.5 | 1 | 47 | 75* | ·
COc1ccc(OCC(O)CNC(=O)c2ccc(Br)cc2)cc1 (stereo not given) | 0.5 | 0.5 | -4 | 46 | 52* | 1
CNC(=O)C1CC(=O)N(Cc2ccc3c(c2)OCO3)C(=Nc2ccc(OC)cc2)S1 (stereo not given) | 0.4 | 0.7 | -6 | 35 | 56* | -11
CS(=O)(=O)N(CCc1ccccc1)CC(=O)N1CCc2ccccc2C1 | 0.3 | 0.5 | 5 | 54* | 68* | 7
O=C(CCSc1nnc(-c2ccco2)o1)Nc1ccccc1 | 0.2 | 0.7 | 3 | 28 | 79* | -6
CCCOC(=O)Nc1cc(OC)c(Cl)cc1OC | 0.1 | 0.5 | 12 | 47 | 89* | 0

Screening data deposited in PubChem BioAssay by several laboratories.
